The array DNA melting data of Ke et al. (doi:10.1101/2024.01.08.574731)

Assays:
[1] = folding enthalpy; higher = less favourable; fluorescence melt of hairpins on a sequencing array, two-state fit; details: sodium 0.088 M
Outline: (§1)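 Folding enthalpy and melting temperature come from bootstrapped two-state fits to Cy3 fluorescence of library hairpins carrying annealed Cy3 and quencher oligos on a sequenced MiSeq flow cell. Imaging was done in 50 mM Na-HEPES pH 8.0, 25 mM NaCl, stepping by 2.5 °C up to 60 °C, and signals were normalised to pre-quench Cy3 and to control constructs. Results of four replicates were combined by inverse variance, and fitted temperatures were raised by 9.35 °C to match UV melts.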

[2] = melting temperature; fluorescence melt of hairpins on a sequencing array, two-state fit, raised by 9.35 °C to match UV melts; details: sodium 0.088 M
Outline: as §1

Row | Sequence | folding enthalpy [1] [kcal/mol] | Tm [2] [°C]
1 | GCAGAGCGAAAGCACTGC ((((.((....)).)))) | -34 | 67.4
2 | GATCTAGGCATAGATC ((((((....)))))) | -36.9 | 48.8
3 | GTTGTCGAAAGACTTAAC ((((((....)))..))) | -10 | 27.2
4 | GATCCAGAGGTGGATC ((((((....)))))) | -28.5 | 47.8
5 | GCGATCAGTCGC ((((....)))) | -23.2 | 49.3
6 | GATCTCAGAGGAGATC ((((((....)))))) | -32.9 | 50.8
7 | GACCAACCGAAAGGTGTC (((..(((....)))))) | -13 | 35.5
8 | GAAACGGGAAACCGCTTC (((.(((....))).))) | -24.2 | 40.4
9 | GTGCACGGAAACATGCAC (((((.(....).))))) | -34.6 | 47.9
10 | GTTAACGGAAACGTCAAC (((.(((....))).))) | -15.2 | 34.2
11 | GATCTCAGATGAGATC ((((((....)))))) | -36.3 | 52.5
12 | GATCAGCCATCTGATC ((((((....)))))) | -37.4 | 49.4
13 | GATCGGAAACCGATC ((((((...)))))) | -38 | 56
14 | GCGTAAAAACGC ((((....)))) | -19.9 | 46.4
15 | GATCCCGTCCGGGATC ((((((....)))))) | -42 | 67.9
16 | GAACCCCGAAAGGGTTTC (((.(((....))).))) | -16.2 | 47.8
17 | GGAAATGGAAACATTCCC ((.((((....)))).)) | -25.1 | 33.1
18 | GAGGCTACGAAAGTACTC (((..(((....)))))) | -10.2 | 23.8
19 | GATCCAGGTATGGATC ((((((....)))))) | -35.1 | 58
20 | GTAATGGGAAACCATTGC (.(((((....))))).) | -26.4 | 43.3
21 | GGAACCCCGAAAGGGTCC (((..(((....)))))) | -15.5 | 45.9
22 | GGATACGGAAACGTGTTC (.(.(((....))).).) | -18.8 | 32.2
23 | GATCTCCTAGAGATC ((((((...)))))) | -35.1 | 53

Row | Sequence | folding enthalpy [1] [kcal/mol] | Tm [2] [°C]
24 | GCCCGGGCGAAAGCCGGC (((..(((....)))))) | -12.5 | 59.5
25 | GATTCGGGAAACCGAGTC ((.((((....)))).)) | -28 | 46.7
26 | GGACTGCGAAAGCAATCC (((.(((....))).))) | -12.7 | 47.8
27 | GCGGTCGAAAGACTACGC ((((((....)))..))) | -25.1 | 54.3
28 | GAACGTGGAAACGCGTTC (((((.(....).))))) | -36.4 | 53.8
29 | GCTCTCCGAAAGGATAGC (((.(((....))).))) | -34.7 | 49.1
30 | GCGGTATCCCGC ((((....)))) | -30.5 | 53.5
31 | GATCGGGGAAACTCGGTC ((.((.(....).)).)) | -28.3 | 38
32 | GGAGCCCCGAAAGGGTCC (((..(((....)))))) | -20.4 | 47.4
33 | CGTACGGAAACGTTGACG ((((((....)))..))) | -16.5 | 36.3
34 | GTTTAGGGAAACCTAAAC (((((((....))))))) | -39.9 | 52.7
35 | GTCGGCGAAAGCCAGGAC ((((((....)))..))) | -13.7 | 49.9
36 | GTTGCAGCGAAAGCTAAC (((..(((....)))))) | -11.6 | 29.2
37 | GAAAGGGGAAACCCCTTC (((.(((....))).))) | -14.8 | 39.9
38 | GACGACCCGAAAGGGGTC (((..(((....)))))) | -10.1 | 42.3
39 | GGTCTACCGAAAGGTACC (((..(((....)))))) | -11 | 29.1
40 | GGACGGGCGAAAGCCTCC (((..(((....)))))) | -10.5 | 33.7
41 | GATCGTGAAACGATC ((((((...)))))) | -36.8 | 66.8
42 | GTAACGGGAAACCGTTAC (((((((....))))))) | -49.6 | 60.5
43 | GATCCATCCTTGGATC ((((((....)))))) | -44.2 | 53.6
44 | GCTTTGCGAAAGCCACGC ((.(.((....)).).)) | -10.4 | 37
45 | GAGAGGGGAAACCCTCCC (.(((((....))))).) | -13.7 | 41.2
46 | GCGCAAACGAAAGTTCGC (((..(((....)))))) | -22.6 | 46.7

Row | Sequence | folding enthalpy [1] [kcal/mol] | Tm [2] [°C]
47 | GACGACGGAAACGTCACC (..((((....))))..) | -11.5 | 35.4
48 | GCGGACGAAAGTCTTCGC ((((((....)))..))) | -23.4 | 45.9
49 | GCCTAAGGAAACCTAGGC (((((.(....).))))) | -39.3 | 44.9
50 | GGAACGCGAAAGCGCTCC (((.(((....))).))) | -28.2 | 55.8
51 | GCCCCTCCGAAAGGAGGC (((..(((....)))))) | -5.85 | 39.8
52 | GCCGCTCGAAAGAGAGGC (((.(((....))).))) | -40 | 67.1
53 | GTCTAGGGAAACCTAGAC (((((((....))))))) | -40.4 | 56.2
54 | GATCTATAATAGATC ((((((...)))))) | -21.8 | 38.3
55 | GCATGCACGAAAGTGTGC (((..(((....)))))) | -13.3 | 42.5
56 | GCCAGGACGAAAGTCGGC (((..(((....)))))) | -27.3 | 52.6
57 | CGTCCGGAAACGGTGACG ((((((....)))..))) | -21.9 | 41
58 | GTGAACGGAAACGCTCAC ((((.((....)).)))) | -31.5 | 47.6
59 | GCTAACTCGAAAGAGAGC (((..(((....)))))) | -16.5 | 32
60 | GTCCACGAAAGTGGTGAC ((((((....)))..))) | -9.78 | 38.2
61 | GGCGCCGAAAGGCAAGCC ((((((....)))..))) | -21.7 | 63.8
62 | GATCGCTAAGGCGATC ((((((....)))))) | -39.2 | 67.8
63 | GTCCATCGAAAGATCGAC (((.(((....))).))) | -31 | 35.5
64 | GGGGACGGAAACGTCCTC (.(((((....))))).) | -13.7 | 58.7
65 | GTAACGGGAAACCGTCAC ((.((((....)))).)) | -16.4 | 35.7
66 | GCATCCGAAAGGATATGC ((((((....)))..))) | -15.7 | 47.6
67 | GCGTCGACACGC ((((....)))) | -21.5 | 51.7
68 | GATCAGTGGCTGATC ((((((...)))))) | -22 | 49.7
69 | GAAGGAGGAAACTTCTTC ((((.((....)).)))) | -35.7 | 46.8
